Consider 15 compounds from ChEMBL document CHEMBL1955783, “Identification and optimization of small molecule antagonists of vasoactive intestinal peptide receptor-1 (VIPR1)” (Bioorg Med Chem Lett, 2012).

For one data set, the system named is Calu-6. Put plainly: Cytotoxicity against human Calu6 cells expressing VIPR1 up to 10 uM in presence of 2% serum. Type of data set: functional, cell-based. The method in brief:
(§1)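 Cell proliferation in H727, H1299 and Calu6 lines, chosen for high VIPR1 expression. Medium held 2% serum to limit albumin sequestration. Compounds were tested at concentrations up to 10 µM.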

For the next data set, the system named is NCI-H1299. The data set is described as follows: Cytotoxicity against human NCI-H1299 cells expressing VIPR1 up to 10 uM in presence of 2% serum. The data set is classed as functional, cell-based. The method in brief: as §1
The subject of the next data set is NCI-H727. The data set is described as follows: Cytotoxicity against human NCI-H727 cells expressing VIPR1 up to 10 uM in presence of 2% serum. The data set is classed as functional, cell-based. The method in brief: as §1
Data set [1] concerns the target T1, Vasoactive intestinal polypeptide receptor 1 (Rattus norvegicus) (UniProt P30083).
T1 sequence (whole entry): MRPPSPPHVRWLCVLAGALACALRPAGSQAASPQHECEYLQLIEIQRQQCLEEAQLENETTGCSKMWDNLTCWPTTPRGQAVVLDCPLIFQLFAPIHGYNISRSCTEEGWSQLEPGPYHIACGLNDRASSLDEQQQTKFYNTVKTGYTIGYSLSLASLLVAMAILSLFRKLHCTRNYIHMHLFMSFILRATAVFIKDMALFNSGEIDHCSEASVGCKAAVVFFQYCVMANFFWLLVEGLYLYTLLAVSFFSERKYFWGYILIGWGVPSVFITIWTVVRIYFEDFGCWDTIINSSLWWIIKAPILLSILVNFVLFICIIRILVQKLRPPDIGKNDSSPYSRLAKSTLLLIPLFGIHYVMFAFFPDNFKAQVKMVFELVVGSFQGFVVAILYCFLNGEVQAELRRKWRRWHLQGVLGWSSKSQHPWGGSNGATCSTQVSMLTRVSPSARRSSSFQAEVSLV
Put plainly: Displacement of [125I]VIP from vasoactive intestinal peptide receptor 1 in rat RKE cell membrane after 3 hrs by TopCount assay. Type of data set: cell membranes. The method in brief:
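Membranes from RKE-VIPR cells, 5 µg/well final, preincubated 10 min at room temperature with wheat germ agglutinin-coated PVT beads in 50 mM HEPES, 5 mM MgCl2, 1 mM CaCl2, 0.1% BSA. IC50 taken from a four-parameter logistic fit after subtracting nonspecific binding, defined with excess VIP.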
Background: In a radioligand displacement assay an active substance lowers the binding of a labelled ligand.

Data set [2] has as its target T2, Vasoactive intestinal polypeptide receptor 1 (Rattus norvegicus, UniProt P30083).
T2 sequence (P30083 whole entry): T1 sequence (whole entry)
Put plainly: Antagonist activity at vasoactive intestinal peptide receptor 1 in rat RKE cells assessed as inhibition of VIP-induced intracellular cAMP accumulation incubated for 15 mins prior to VIP-stimulation measured after 30 mins by HTRF assay. On the technique in general: Cyclic AMP is a second messenger, typically raised through Gs and lowered through Gi signalling.

Data set [3] can be described thus: Plasma protein binding in mouse. The data set is classed as ADME, cell-free. Conditions: read-out: PPB (converted).
Data set [4] in a line: Plasma protein binding in human. The data set is classed as ADME, cell-free. The following applies: read-out: PPB (converted).

Structures are written as SMILES. The source made the active and inactive calls. No cut-off for these calls is given here.

By IC50 is commonly meant the point on the concentration scale where inhibition reaches its midpoint. As for `Cc1ccc(-c2cc(C(C)(C)C)cc(C(C)C)c2CO)cc1C`, the outcome in the data set on Calu-6, in the data set on NCI-H1299 and in the data set on NCI-H727 was inactive. In addition, in data set [1], the outcome was Active. Besides, the IC50 in data set [2] is 81 nM.

In the case of `CC(C)c1cc(C(C)(C)C)cc(-c2cccc(-c3ccccc3)c2)c1CO`, the result with Calu-6, with NCI-H1299 and with NCI-H727 was inactive. Further, the result in data set [1] was Active. Moreover, the 50% inhibitory concentration (IC50) in data set [2] stood at 210 nM.

`CC(C)c1cc(C(C)(C)C)cc(-c2cccc(C(F)(F)F)c2)c1CO`: the result in the data set on Calu-6, in the data set with NCI-H1299 and in the data set on NCI-H727 was inactive. In addition, the outcome in data set [1] was Active. The IC50 in data set [2] is greater than 50000 nM.

As to `CSc1cccc(-c2cc(C(C)(C)C)cc(C(C)C)c2CO)c1`, the outcome with Calu-6, in the data set with NCI-H1299 and in the data set on NCI-H727 was inactive. In addition, the result in data set [1] was Active. In addition, the IC50 in data set [2] was determined as 170 nM.

`CC(C)c1cc(C(C)(C)C)cc(-c2ccccc2)c1CO`: the outcome with Calu-6, in the data set on NCI-H1299 and in the data set on NCI-H727 was inactive. In addition, in data set [1], the result was Active. In data set [2], the IC50 was 390 nM.

Regarding `Cc1ccc(-c2cc(C(C)(C)C)cc(C(C)C)c2CO)cc1`, the outcome in the data set with Calu-6, in the data set with NCI-H1299 and in the data set with NCI-H727 was inactive. Further, the result in data set [1] was Active. Further, the IC50 in data set [2] turned out to be 300 nM.

Regarding `COc1ccccc1-c1cc(C(C)(C)C)cc(C(C)C)c1CO`, the result in the data set with Calu-6, in the data set with NCI-H1299 and with NCI-H727 was inactive. The result in data set [1] was Active. The IC50 in data set [2] was found to be 820 nM.

Regarding `CC(C)c1cc(C(C)(C)C)cc(-c2cccc3ccccc23)c1CO`, the outcome in the data set with Calu-6, in the data set with NCI-H1299 and in the data set on NCI-H727 was inactive. For the same compound, the outcome in data set [1] was Active. Also, the IC50 in data set [2] is 180 nM.

Turning to `CC(C)c1cc(C(C)(C)C)cc(-c2ccc3ccccc3c2)c1CO`, the result in the data set on Calu-6, in the data set on NCI-H1299 and in the data set with NCI-H727 was inactive. The result in data set [1] was Active. Moreover, the IC50 in data set [2] is 120 nM.

With `COc1cccc(-c2cc(C(C)(C)C)cc(C(C)C)c2CO)c1`, the outcome in the data set on Calu-6, in the data set on NCI-H1299 and in the data set on NCI-H727 was inactive. Besides, the result in data set [1] was Active. Besides, the IC50 in data set [2] came out at 200 nM.

Regarding `CC(C)c1cc(C(C)(C)C)cc(-c2ccc(F)cc2)c1CO`, the fraction unbound in data set [3] and in data set [4] was 0.1 in each case. In addition, the result with Calu-6, with NCI-H1299 and in the data set on NCI-H727 was inactive. Further, the result in data set [1] was Active. The IC50 in data set [2] came to 740 nM.

On to `CC(C)c1cc(C(C)(C)C)cc(-c2ccc(-c3ccccc3)cc2)c1CO`, for which the outcome in the data set on Calu-6, with NCI-H1299 and in the data set with NCI-H727 was inactive. For the same compound, in data set [1], the outcome was Active. Besides, in data set [2], the IC50 stood at 680 nM.

With `CC(C)c1cc(C(C)(C)C)cc(-c2ccccc2-c2ccccc2)c1CO`, the outcome with Calu-6, in the data set on NCI-H1299 and in the data set with NCI-H727 was inactive. The result in data set [1] was Active. Also, the IC50 in data set [2] turned out to be 3200 nM.

Turning to `CC(C)c1cc(C(C)(C)C)cc(-c2cccc(C#N)c2)c1CO`, the outcome with Calu-6, in the data set with NCI-H1299 and in the data set on NCI-H727 was inactive. Further, the result in data set [1] was Active. The IC50 in data set [2] is greater than 50000 nM.

Consider `COc1ccc(-c2cc(C(C)(C)C)cc(C(C)C)c2CO)cc1`, for which the outcome in the data set with Calu-6, in the data set with NCI-H1299 and in the data set on NCI-H727 was inactive. In addition, in data set [1], the outcome was Active. For the same compound, in data set [2], the IC50 is 1300 nM.
